In ChEMBL document CHEMBL3091454, “Improved Cav2.2 Channel Inhibitors through a gem-Dimethylsulfone Bioisostere Replacement of a Labile Sulfonamide” (ACS Med Chem Lett, 2013):

Key:
CYP3A4 = CYP3A4 (Homo sapiens, UniProt P08684); test: Inhibition of CYP3A4 (unknown origin) at 10 uM relative to control; type: ADME
hERG (KCNH2) = hERG (KCNH2) (Homo sapiens, UniProt Q12809); test: Displacement of [35S]MK-499 from human ERG at 10 uM relative to control; conditions: probe [35S]MK-499
In short: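 hERG binding assessed by displacement of [35S]MK-499; percent inhibition at 10 μM test compound.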

[1] = molecular target: T1, Nuclear receptor subfamily 1 group I member 2 (Homo sapiens, UniProt O75469); test: Activation of PXR (unknown origin)
T1 sequence (O75469 whole entry): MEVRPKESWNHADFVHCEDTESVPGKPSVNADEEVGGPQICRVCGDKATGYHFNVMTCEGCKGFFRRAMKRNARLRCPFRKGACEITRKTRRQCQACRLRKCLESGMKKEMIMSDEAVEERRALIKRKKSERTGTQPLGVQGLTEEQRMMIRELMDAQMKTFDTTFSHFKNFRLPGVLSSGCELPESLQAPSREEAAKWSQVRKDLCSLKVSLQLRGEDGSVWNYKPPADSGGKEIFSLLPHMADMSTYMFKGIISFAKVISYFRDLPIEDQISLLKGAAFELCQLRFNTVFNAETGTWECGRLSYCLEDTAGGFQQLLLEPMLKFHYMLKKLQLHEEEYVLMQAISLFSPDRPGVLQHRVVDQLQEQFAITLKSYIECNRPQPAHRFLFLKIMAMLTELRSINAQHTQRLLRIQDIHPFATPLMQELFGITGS

[2] = molecular target: Voltage-dependent N-type calcium channel subunit alpha-1B (Homo sapiens, UniProt Q00975); test: Inhibition of Cav2.2-mediated calcium influx in HEK cells by FLIPR assay; type: cell-based, HEK293
In short: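 Cav2.2 calcium-influx FLIPR assay; compounds screened for percent inhibition at single concentration, active ones titrated for IC50; values averaged over n ≥ 3.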

[3] = Fraction unbound in 100% rat plasma; type: ADME, cell-free
In short: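 Unbound fraction measured in 100% rat plasma.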

Rattus norvegicus [4] = test: Antinociceptive activity in rat inflammatory pain model assessed as reversal of CFA-induced mechanical allodynia at 30 mg/kg, po after 3 hrs; type: functional
In short: (§1)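 Rats given intraplantar complete Freund's adjuvant in the hind paws to induce inflammatory pain; mechanical allodynia assessed 1 and 3 h after a single oral dose. Percent reversal per rat calculated as (postdose − predose)/(preinjury − predose), averaged over n = 6 rats.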

Rattus norvegicus [5] = test: Antinociceptive activity in rat inflammatory pain model assessed as reversal of CFA-induced mechanical allodynia at 30 mg/kg, po after 1 hr; type: functional; in short: as §1
Rattus norvegicus [6] = test: Antinociceptive activity in rat inflammatory pain model assessed as reversal of CFA-induced mechanical allodynia at 10 mg/kg, po after 3 hrs; type: functional; in short: as §1
Rattus norvegicus [7] = test: Antinociceptive activity in rat inflammatory pain model assessed as reversal of CFA-induced mechanical allodynia at 10 mg/kg, po after 1 hr; type: functional; in short: as §1
[8] = Clearance in rat at 3 mg/kg, po and 1 mg/kg, iv; type: ADME, organism-based; conditions: in vivo
In short: (§2)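 Rats dosed 3 mg/kg orally and 1 mg/kg intravenously; PK parameters derived from whole-blood concentrations. Normalized oral AUC given in μM·h·kg/mg, clearance in mL/min/kg, plus half-life and oral bioavailability.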

[9] = Oral bioavailability in rat at 3 mg/kg; type: ADME, organism-based; conditions: in vivo; in short: as §2
MDR1 (ABCB1) = MDR1 (ABCB1) (Homo sapiens, UniProt P08183); test: Activity at human MDR1 expressed in MDCK2 cells assessed as apparent permeability by LC/MS/MS analysis; type: ADME, cell-based, MDCK-II; conditions: MDCK-MDR1
Cytochrome P450 3A4 = Cytochrome P450 3A4 (Homo sapiens, UniProt P08684); test: Inhibition of CYP3A4 (unknown origin); type: ADME
Rattus norvegicus [10] = test: Normalized AUC in rat whole blood at 3 mg/kg, po; type: ADME, organism-based; parameters: dose 3 mg/kg, route oral; conditions: in vivo; in short: as §2
[11] = Metabolic stability in human liver microsomes assessed as compound remaining at 10 uM after 1 hr in presence of NADPH; type: ADME; conditions: read-out: Stability
In short: (§3)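 Liver microsomes (rat or human) incubated with compound and NADPH for 1 h; percent of parent remaining. Table footnote gives 10 μM compound, 1 mM NADPH, 1 mg/mL protein; text gives 1 μM substrate, 1 mg/mL protein.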

[12] = Metabolic stability in rat liver microsomes assessed as compound remaining at 10 uM after 1 hr in presence of NADPH; type: ADME; conditions: read-out: Stability; in short: as §3
Liver microsome [13] = test: Drug metabolism in human liver microsomes assessed as 3-(trifluoromethyl)-benzenesulfonamide level after 1 hr in presence of NADPH; type: ADME
Liver microsome [14] = test: Drug metabolism in rat liver microsomes assessed as 3-(trifluoromethyl)-benzenesulfonamide level after 1 hr in presence of NADPH; type: ADME
[15] = Half life in rat at 3 mg/kg, po and 1 mg/kg, iv; type: ADME, organism-based; conditions: in vivo; in short: as §2
Rattus norvegicus [16] = test: Normalized AUC in rat whole blood assessed as 3-(trifluoromethyl)-benzenesulfonamide level at 3 mg/kg, po; type: ADME, organism-based; parameters: dose 3 mg/kg, route oral; conditions: in vivo
In short: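 Rats given a single 3 mg/kg oral dose of parent; whole-blood levels of parent and sulfonamide metabolite followed over time, n = 2 rats. Metabolite AUC normalized to dose (μM·h·kg/mg).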

CYP3A4, sequence (P08684 whole entry): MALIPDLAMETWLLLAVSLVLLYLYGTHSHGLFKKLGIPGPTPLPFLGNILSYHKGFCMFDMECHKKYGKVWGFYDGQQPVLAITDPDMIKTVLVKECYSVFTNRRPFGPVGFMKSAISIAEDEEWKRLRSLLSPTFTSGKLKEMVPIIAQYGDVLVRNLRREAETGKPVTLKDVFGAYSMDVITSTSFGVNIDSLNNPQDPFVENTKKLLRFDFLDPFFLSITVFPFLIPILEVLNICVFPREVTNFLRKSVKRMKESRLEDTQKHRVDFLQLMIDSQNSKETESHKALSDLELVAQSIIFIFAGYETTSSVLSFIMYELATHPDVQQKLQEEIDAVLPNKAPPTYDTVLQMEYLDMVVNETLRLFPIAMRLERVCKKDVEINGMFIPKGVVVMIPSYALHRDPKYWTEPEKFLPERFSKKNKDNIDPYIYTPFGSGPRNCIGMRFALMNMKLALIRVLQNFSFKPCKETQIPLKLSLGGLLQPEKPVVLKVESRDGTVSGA
hERG (KCNH2), sequence (Q12809 whole entry): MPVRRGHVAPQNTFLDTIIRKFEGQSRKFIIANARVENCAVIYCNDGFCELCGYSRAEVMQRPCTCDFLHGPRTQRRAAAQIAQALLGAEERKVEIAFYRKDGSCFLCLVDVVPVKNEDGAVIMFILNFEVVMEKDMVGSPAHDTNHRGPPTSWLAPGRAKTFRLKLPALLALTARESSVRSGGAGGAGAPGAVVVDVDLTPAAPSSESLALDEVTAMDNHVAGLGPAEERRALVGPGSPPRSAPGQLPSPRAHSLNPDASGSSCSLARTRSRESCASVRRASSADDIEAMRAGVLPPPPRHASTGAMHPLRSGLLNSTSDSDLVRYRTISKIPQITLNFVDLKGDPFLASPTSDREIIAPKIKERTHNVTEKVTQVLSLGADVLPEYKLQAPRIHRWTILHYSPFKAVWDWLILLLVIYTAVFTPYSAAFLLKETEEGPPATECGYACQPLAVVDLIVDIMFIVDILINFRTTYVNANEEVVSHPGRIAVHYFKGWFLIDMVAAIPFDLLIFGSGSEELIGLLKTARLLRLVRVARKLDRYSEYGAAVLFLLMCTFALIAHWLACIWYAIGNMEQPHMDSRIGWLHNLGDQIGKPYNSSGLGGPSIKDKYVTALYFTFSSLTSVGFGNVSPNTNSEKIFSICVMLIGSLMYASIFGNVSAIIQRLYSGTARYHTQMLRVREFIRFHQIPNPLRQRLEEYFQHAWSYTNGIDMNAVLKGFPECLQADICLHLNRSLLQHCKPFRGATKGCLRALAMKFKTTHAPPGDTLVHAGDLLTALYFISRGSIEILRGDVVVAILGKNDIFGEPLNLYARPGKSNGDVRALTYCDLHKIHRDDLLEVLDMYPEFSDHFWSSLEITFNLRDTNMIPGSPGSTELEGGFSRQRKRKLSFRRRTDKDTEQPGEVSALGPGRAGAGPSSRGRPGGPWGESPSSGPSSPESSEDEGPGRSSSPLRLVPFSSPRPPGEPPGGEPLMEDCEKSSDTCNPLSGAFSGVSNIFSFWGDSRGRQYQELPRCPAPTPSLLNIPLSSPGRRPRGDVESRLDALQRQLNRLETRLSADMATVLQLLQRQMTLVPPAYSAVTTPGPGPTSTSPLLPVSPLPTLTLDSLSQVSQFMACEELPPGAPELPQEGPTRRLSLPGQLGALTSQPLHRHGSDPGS
Voltage-dependent N-type calcium channel subunit alpha-1B, sequence (Q00975 whole entry): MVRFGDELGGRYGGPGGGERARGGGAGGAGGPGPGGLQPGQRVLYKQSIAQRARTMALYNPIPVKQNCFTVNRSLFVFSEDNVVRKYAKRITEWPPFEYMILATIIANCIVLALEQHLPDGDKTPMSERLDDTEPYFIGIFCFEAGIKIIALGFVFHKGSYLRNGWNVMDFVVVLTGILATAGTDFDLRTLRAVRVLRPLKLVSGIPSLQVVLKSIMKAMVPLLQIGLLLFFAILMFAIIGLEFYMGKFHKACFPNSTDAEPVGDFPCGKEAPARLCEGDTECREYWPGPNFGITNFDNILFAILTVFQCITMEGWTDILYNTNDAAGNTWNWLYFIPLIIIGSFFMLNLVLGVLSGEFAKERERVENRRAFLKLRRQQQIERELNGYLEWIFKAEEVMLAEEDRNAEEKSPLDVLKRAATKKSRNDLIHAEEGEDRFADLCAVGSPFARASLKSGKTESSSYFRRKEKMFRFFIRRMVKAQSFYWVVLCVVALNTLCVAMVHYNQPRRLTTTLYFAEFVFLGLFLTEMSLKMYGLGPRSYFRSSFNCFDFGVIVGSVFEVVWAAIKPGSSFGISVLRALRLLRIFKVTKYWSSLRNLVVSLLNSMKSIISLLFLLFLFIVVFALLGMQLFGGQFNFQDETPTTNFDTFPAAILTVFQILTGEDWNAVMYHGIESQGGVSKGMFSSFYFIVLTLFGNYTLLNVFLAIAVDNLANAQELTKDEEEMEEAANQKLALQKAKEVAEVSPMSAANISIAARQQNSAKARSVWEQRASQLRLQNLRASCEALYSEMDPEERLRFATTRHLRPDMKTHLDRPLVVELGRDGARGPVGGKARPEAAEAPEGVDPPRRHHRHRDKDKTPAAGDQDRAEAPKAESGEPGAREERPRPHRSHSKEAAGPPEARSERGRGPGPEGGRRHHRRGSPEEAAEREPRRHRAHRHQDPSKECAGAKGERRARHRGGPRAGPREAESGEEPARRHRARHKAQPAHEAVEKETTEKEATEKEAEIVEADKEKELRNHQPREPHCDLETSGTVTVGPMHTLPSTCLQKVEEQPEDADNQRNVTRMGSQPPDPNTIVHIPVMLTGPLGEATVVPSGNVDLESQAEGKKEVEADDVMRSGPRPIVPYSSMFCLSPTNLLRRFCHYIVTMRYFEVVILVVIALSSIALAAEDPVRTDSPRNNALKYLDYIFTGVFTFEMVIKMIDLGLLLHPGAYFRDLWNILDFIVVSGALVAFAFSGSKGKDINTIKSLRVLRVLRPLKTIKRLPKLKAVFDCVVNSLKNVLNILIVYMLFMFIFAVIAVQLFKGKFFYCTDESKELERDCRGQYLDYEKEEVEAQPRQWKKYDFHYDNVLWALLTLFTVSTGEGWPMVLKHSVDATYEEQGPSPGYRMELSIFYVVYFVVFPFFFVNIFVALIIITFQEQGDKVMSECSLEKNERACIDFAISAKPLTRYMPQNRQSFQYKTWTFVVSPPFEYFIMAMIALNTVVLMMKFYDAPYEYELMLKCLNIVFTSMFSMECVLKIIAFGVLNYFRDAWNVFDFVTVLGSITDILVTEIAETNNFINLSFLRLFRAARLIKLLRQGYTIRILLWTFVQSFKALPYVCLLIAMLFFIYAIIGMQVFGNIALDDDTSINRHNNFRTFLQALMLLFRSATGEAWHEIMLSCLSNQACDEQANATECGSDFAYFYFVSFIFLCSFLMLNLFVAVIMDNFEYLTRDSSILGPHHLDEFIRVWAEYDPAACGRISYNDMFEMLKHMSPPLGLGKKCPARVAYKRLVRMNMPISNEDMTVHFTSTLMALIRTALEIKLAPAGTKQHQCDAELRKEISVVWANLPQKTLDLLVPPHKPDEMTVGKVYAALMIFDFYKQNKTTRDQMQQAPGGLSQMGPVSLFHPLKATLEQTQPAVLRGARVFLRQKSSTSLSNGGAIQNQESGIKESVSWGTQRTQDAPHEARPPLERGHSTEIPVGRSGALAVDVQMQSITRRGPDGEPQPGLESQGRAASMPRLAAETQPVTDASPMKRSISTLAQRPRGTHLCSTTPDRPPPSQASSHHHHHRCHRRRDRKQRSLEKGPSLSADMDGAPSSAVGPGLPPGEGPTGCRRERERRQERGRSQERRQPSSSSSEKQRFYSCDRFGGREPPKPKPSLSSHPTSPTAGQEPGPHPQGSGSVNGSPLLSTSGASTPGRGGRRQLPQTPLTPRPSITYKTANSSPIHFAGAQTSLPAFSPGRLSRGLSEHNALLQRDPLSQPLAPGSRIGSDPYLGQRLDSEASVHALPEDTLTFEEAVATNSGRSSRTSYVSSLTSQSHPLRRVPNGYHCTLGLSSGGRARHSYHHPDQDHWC
Cytochrome P450 3A4, sequence (P08684 whole entry): as the sequence (P08684 whole entry) above

Row | Structure (SMILES) | inhibition at 10 µM (hERG (KCNH2)) [%] | EC50 [1] [nM] | IC50 [2] [nM] | remaining at 1 h, 10 µM [11] [%] | remaining at 1 h, 10 µM [12] [%] | further results
1 | CS(=O)(=O)c1ccc(C(=O)N2CCC(N(C3CC3)S(=O)(=O)c3cccc(C(F)(F)F)c3)CC2)c(C(F)(F)F)c1 | 58 | 2800 | 21 |  |  | inhibition at 10 µM (CYP3A4): 75%
2 | CS(=O)(=O)c1ccc(C(=O)N2CCC(N(C3CC3)S(=O)(=O)c3cccc(C(F)(F)F)c3)CC2)c(F)c1 | 78 | 6800 | 350 |  |  | 
3 | CC(C)(C1CCN(C(=O)c2cc(F)ccc2S(C)(=O)=O)CC1)S(=O)(=O)c1cccc(C(F)(F)F)c1 |  | 2500 | 510 | 64 | 68 | fraction unbound [3]: 0.068; Efficacy (Rattus norvegicus [4]): 54%; Efficacy (Rattus norvegicus [5]): 57%; Efficacy (Rattus norvegicus [6]): 49%; Efficacy (Rattus norvegicus [7]): 36%; clearance [8]: 29 mL/min/kg; bioavailability [9]: 24%; Papp (MDR1 (ABCB1)): 35 ×10⁻⁶ cm/s; IC50 (Cytochrome P450 3A4): 10000 nM; AUC/dose (Rattus norvegicus [10]): 0.27 µM·kg·h/mg
4 | NS(=O)(=O)c1cccc(C(F)(F)F)c1 |  |  | > 10000 |  |  | Efficacy (Rattus norvegicus [4]): 44%; Efficacy (Rattus norvegicus [5]): 53%; clearance [8]: 0.31 mL/min/kg; bioavailability [9]: 46%; AUC/dose (Rattus norvegicus [10]): 111 µM·kg·h/mg
5 | CCN(C1CCN(C(=O)c2ccccc2OC(F)(F)F)CC1)S(=O)(=O)c1cccc(C(F)(F)F)c1 |  |  | 470 | 30 | 3.4 | Drug metabolism (Liver microsome [13]): 1.16 µM; Drug metabolism (Liver microsome [14]): 0.08 µM
6 | CC(C)(C1CCN(C(=O)c2ccc(S(C)(=O)=O)cc2OC(F)(F)F)CC1)S(=O)(=O)c1cccc(C(F)(F)F)c1 |  | > 30000 | 92 | 62 | 73 | fraction unbound [3]: 0.013; Efficacy (Rattus norvegicus [6]): 30%; Efficacy (Rattus norvegicus [7]): 21%; half-life [15]: 2.3 h; clearance [8]: 27 mL/min/kg; bioavailability [9]: 95%; Papp (MDR1 (ABCB1)): 35 ×10⁻⁶ cm/s; AUC/dose (Rattus norvegicus [10]): 0.97 µM·kg·h/mg
7 | CS(=O)(=O)c1cc(C(F)(F)F)ccc1C(=O)N1CCC2(CCN(S(=O)(=O)c3cccc(C(F)(F)F)c3)CC2)C1 |  |  | 72 | 8.5 | 12 | AUC/dose (Rattus norvegicus [16]): 218 µM·kg·h/mg; AUC/dose (Rattus norvegicus [10]): 0.022 µM·kg·h/mg
8 | CS(=O)(=O)c1ccc(C(=O)N2CCC(CS(=O)(=O)c3cccc(C(F)(F)F)c3)CC2)c(OC(F)(F)F)c1 |  |  | 360 |  |  | 
9 | CC(C1CCN(C(=O)c2ccc(S(C)(=O)=O)cc2OC(F)(F)F)CC1)S(=O)(=O)c1cccc(C(F)(F)F)c1 (stereo in doubt; 30 en-2) |  |  | 370 |  |  | 
10 | CS(=O)(=O)c1ccc(C(=O)N2CCC(N(C3CC3)S(=O)(=O)c3cccc(C(F)(F)F)c3)CC2)c(OC(F)(F)F)c1 | 63 | 1700 | 48 |  |  | inhibition at 10 µM (CYP3A4): 16%
11 | CN(C1CCN(C(=O)c2ccccc2S(C)(=O)=O)CC1)S(=O)(=O)c1cccc(C(F)(F)F)c1 |  |  | 460 | 26 | 18 | Drug metabolism (Liver microsome [13]): 0.95 µM; Drug metabolism (Liver microsome [14]): 0.08 µM
12 | CS(=O)(=O)c1ccc(C#N)cc1C(=O)N1CCC(N(C2CC2)S(=O)(=O)c2cccc(C(F)(F)F)c2)CC1 | 41 | 5000 | 670 |  |  | inhibition at 10 µM (CYP3A4): 59%
13 | CS(=O)(=O)c1ccc(F)cc1C(=O)N1CC(N(C2CC2)S(=O)(=O)c2cccc(C(F)(F)F)c2)C1 |  |  | 970 |  |  | 
14 | CS(=O)(=O)c1ccc(F)cc1C(=O)N1CCC2(CCN(S(=O)(=O)c3cccc(C(F)(F)F)c3)CC2)C1 |  |  | 190 |  |  | 
15 | CS(=O)(=O)c1cc(C#N)ccc1C(=O)N1CCC(N(C2CC2)S(=O)(=O)c2cccc(C(F)(F)F)c2)CC1 | 66 | 8400 | 450 |  |  | inhibition at 10 µM (CYP3A4): 86%
